Assay results as given in ChEMBL document CHEMBL3272326, “Antitumor septacidin analogues” (J Med Chem, 1977).

Key:
[1] = test system: Salmonella typhimurium; assay: Mutagenicity in Salmonella typhimurium TA1538 by Ames test; format: toxicity, organism-based; details: salmonella enterica subsp. enterica serovar typhimurium
In short: (§1)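 Salmonella plate mutagenicity test; compounds tested at levels up to 1 μmol per plate.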

[2] = test system: Salmonella typhimurium; assay: Mutagenicity in Salmonella typhimurium TA1537 by Ames test; format: toxicity, organism-based; details: salmonella enterica subsp. enterica serovar typhimurium; in short: as §1
[3] = test system: Salmonella typhimurium; assay: Mutagenicity in Salmonella typhimurium TA1536 by Ames test in presence of S9 fraction; format: toxicity, organism-based; details: salmonella enterica subsp. enterica serovar typhimurium; in short: as §1
[4] = test system: Salmonella typhimurium; assay: Mutagenicity in Salmonella typhimurium TA1535 by Ames test; format: toxicity, organism-based; details: salmonella enterica subsp. enterica serovar typhimurium; in short: as §1
[5] = test system: P388 (Mus musculus); assay: Antitumor activity against mouse P388 cells allografted in mouse assessed as tumor growth inhibition at optimum dose administered qd from day 1 to 9 relative to control
[6] = test system: Salmonella typhimurium; assay: Mutagenicity in Salmonella typhimurium TA1538 by Ames test in presence of S9 fraction; format: toxicity, organism-based; details: salmonella enterica subsp. enterica serovar typhimurium; in short: as §1
[7] = test system: P388 (Mus musculus); assay: Antitumor activity against mouse P388 cells allografted in mouse assessed as optimum dose administered qd from day 1 to 9
[8] = test system: L1210; assay: Inhibition of DNA synthesis in mouse L1210 cells after 3 hrs by [3H]thymidine incorporation assay; format: functional; details: L1210, 3 h, read-out: ED50 (the source's name)
In short: (§2)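 Cultured lymphoid leukemia L1210 cells; nucleic acid synthesis inhibition measured by a previously reported procedure, modified by adding 1% Me2SO for solubility.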

[9] = test system: L1210; assay: Cytotoxicity against mouse L1210 cells; format: functional, cell-based; details: read-out: I50
[10] = test system: L1210; assay: Inhibition of RNA synthesis in mouse L1210 cells after 3 hrs by [3H]uridine incorporation assay; format: functional; details: L1210, 3 h, read-out: ED50 (the source's name); in short: as §2
[11] = test system: Salmonella typhimurium; assay: Mutagenicity in Salmonella typhimurium TA1535 by Ames test in presence of S9 fraction; format: toxicity, organism-based; details: salmonella enterica subsp. enterica serovar typhimurium; in short: as §1
[12] = test system: Salmonella typhimurium; assay: Mutagenicity in Salmonella typhimurium TA1536 by Ames test; format: toxicity, organism-based; details: salmonella enterica subsp. enterica serovar typhimurium; in short: as §1
[13] = test system: Salmonella typhimurium; assay: Mutagenicity in Salmonella typhimurium TA1537 by Ames test in presence of S9 fraction; format: toxicity, organism-based; details: salmonella enterica subsp. enterica serovar typhimurium; in short: as §1
[14] = test system: Calf thymus DNA; assay: Binding affinity to calf thymus helical DNA assessed as change in melting temperature by […] analysis; format: nucleic-acid assay; details: Bos taurus
In short: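 Helix–coil transition temperature shift of isolated helical DNA in solution. Modified procedure: 0.010 M phosphate buffer with 10⁻⁵ M EDTA, pH 7.0, plus 5% Me2SO to solubilize compound.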

In the case of CCCCCC(=O)NCC(=O)N[C@@H]1[C@@H](O)[C@H](O)[C@@H](Nc2ncnc3[nH]cnc23)O[C@H]1C, the Activity [1] is reported as “Non-toxic”, the Activity [2] is reported as “Non-toxic” and the Activity [3] is reported as “Non-toxic”. For the same compound, the Activity [4] was “Non-toxic”, the T/C [5] was < 125% and the Activity [6] was “Non-toxic”. The Activity [7] was 0.5 mg/kg, the EC50 [8] was > 1000 µM and the IC50 [9] was 250 µM. For the same compound, the EC50 [10] was > 1000 µM, the Activity [11] was “Non-toxic” and the Activity [12] was “Non-toxic”. For the same compound, the Activity [13] was “Non-toxic”.

Compound CCCCCCCCCCCCCCCC(=O)NCC(=O)N[C@@H]1[C@@H](O)[C@H](O)[C@@H](Nc2ncnc3[nH]cnc23)O[C@H]1CO has a ΔTm [14] of 3.6 °C, a T/C [5] of 136% and an Activity [7] of 0.5 mg/kg. The EC50 [8] was 2.5 µM, the IC50 [9] was > 100 µM and the EC50 [10] was 1.6 µM.

For CCCCCCCCCCCC(=O)NCC(=O)N[C@@H]1[C@@H](O)[C@H](O)[C@@H](Nc2ncnc3[nH]cnc23)O[C@H]1C, the T/C [5] was 137%, the Activity [7] was 1 mg/kg and the EC50 [8] was 29 µM. For the same compound, the IC50 [9] was > 10 µM and the EC50 [10] was 18 µM.

CC(C)CCCCCCCCCCCCC(=O)N[C@@H]1[C@@H](O)[C@H](O)[C@@H](Nc2ncnc3[nH]cnc23)O[C@H]1C was tested, and the Activity [1] was “Non-toxic”, the Activity [2] was “Non-toxic” and the Activity [3] was “Non-toxic”. The ΔTm [14] was 0.5 °C, the Activity [4] was “Non-toxic” and the T/C [5] was < 125%. For the same compound, the Activity [6] was “Non-toxic”, the Activity [7] was 0.5 mg/kg and the EC50 [8] was > 1000 µM. The IC50 [9] was > 100 µM, the EC50 [10] was > 1000 µM and the Activity [11] was “Non-toxic”. The Activity [12] was “Non-toxic” and the Activity [13] was “Non-toxic”.

CCCCCCCCCCCCCCCCC(NC(C)=O)C(=O)N[C@@H]1[C@@H](O)[C@H](O)[C@@H](Nc2ncnc3[nH]cnc23)O[C@H]1C (stereo partly specified) was tested, and the EC50 [8] was > 1000 µM and the EC50 [10] was > 1000 µM.

With CCOCCC(=O)NCC(=O)N[C@@H]1[C@@H](O)[C@H](O)[C@@H](Nc2ncnc3[nH]cnc23)O[C@H]1C the T/C [5] was < 125%, the Activity [7] was 3.1 mg/kg and the EC50 [8] was > 1000 µM. For the same compound, the IC50 [9] was > 500 µM and the EC50 [10] was > 1000 µM.

In the case of CCOCCC(=O)NCC(=O)N[C@@H]1[C@@H](O)[C@H](O)[C@@H](Nc2ncnc3[nH]cnc23)O[C@H]1CO, the ΔTm [14] is reported as 0.4 °C, the T/C [5] is reported as < 125% and the Activity [7] is reported as 3.1 mg/kg. For the same compound, the EC50 [8] was > 1000 µM, the IC50 [9] was > 500 µM and the EC50 [10] was > 1000 µM.

With CC(C)CCCCCCCCCCCCC(=O)NCC(=O)N[C@@H]1[C@@H](O)[C@H](O)[C@@H](Nc2ncnc3[nH]cnc23)O[C@H]1CO the Activity [1] was “Non-toxic”, the Activity [2] was “Non-toxic” and the Activity [3] was “Non-toxic”. For the same compound, the ΔTm [14] was 1.7 °C, the Activity [4] was “Non-toxic” and the T/C [5] was 149%. The Activity [6] was “Non-toxic”, the Activity [7] was 0.5 mg/kg and the EC50 [8] was 1.6 µM. For the same compound, the IC50 [9] was > 10 µM, the EC50 [10] was 0.69 µM and the Activity [11] was “Non-toxic”. The Activity [12] was “Non-toxic” and the Activity [13] was “Non-toxic”.

Compound CC(C)CCCCCCCCCCCCC(=O)NCC(=O)N[C@@H]1[C@@H](O)[C@H](O)[C@@H](Nc2ncnc3[nH]cnc23)O[C@H]1C(O)CO (stereo partly specified) has a T/C [5] of 154%, an Activity [7] of 0.5 mg/kg and an EC50 [8] of 0.4 µM. The IC50 [9] was > 5 µM and the EC50 [10] was 1 µM.

CC(C)CCCCCCCCCCCCC(=O)NCC(=O)N[C@@H]1[C@@H](O)[C@H](O)[C@@H](Nc2ncnc3[nH]cnc23)O[C@H]1C showed a ΔTm [14] of 0.6 °C, a T/C [5] of 160% and an Activity [7] of 1 mg/kg. The EC50 [8] was 1.8 µM, the IC50 [9] was > 20 µM and the EC50 [10] was 1.1 µM.

CCCCCCCCCCCC(=O)NCC(=O)N[C@@H]1[C@@H](O)[C@H](O)[C@@H](Nc2ncnc3[nH]cnc23)O[C@H]1CO was tested, and the Activity [1] was “Non-toxic”, the Activity [2] was “Non-toxic” and the Activity [3] was “Non-toxic”. The ΔTm [14] was 0.5 °C, the Activity [4] was “Non-toxic” and the T/C [5] was 133%. For the same compound, the Activity [6] was “Non-toxic”, the Activity [7] was 1 mg/kg and the EC50 [8] was 20 µM. For the same compound, the IC50 [9] was 3 µM, the EC50 [10] was 5.5 µM and the Activity [11] was “Non-toxic”. For the same compound, the Activity [12] was “Non-toxic” and the Activity [13] was “Non-toxic”.

In the case of COc1cccc2c1C(=O)c1c(O)c3c(c(O)c1C2=O)C[C@@](O)(C(=O)CO)C[C@@H]3O[C@H]1C[C@H](N)[C@H](O)[C@H](C)O1 [DOXORUBICIN], the ΔTm [14] is reported as 13.6 °C, the T/C [5] is reported as 193% and the Activity [7] is reported as 1 mg/kg. For the same compound, the EC50 [8] was 1.5 µM, the IC50 [9] was 0.032 µM and the EC50 [10] was 0.67 µM.
